Data: ChEMBL document CHEMBL1151420 (Antimicrob Agents Chemother, 2007)
Values after ≈ are worked out from the molar mass of the structure shown.

What was measured:
[1] = Oral bioavailability in horse at 20 mg/kg administered as single dose; assay type: ADME, organism-based, Equus caballus; conditions: in vivo
Summary of the method: (§1)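 Single 20 mg/kg dose of crushed tablets suspended in 100 ml tap water, given by nasogastric tube and flushed with at least 200 ml water. Plasma sampled from 20 min to 30 h. Total concentration measured by HPLC-fluorescence (LOQ 50 ng/ml). Noncompartmental analysis; absolute F was calculated against the i.v. data.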

[2] = test system: Equus caballus; assay: fCmax in horse at 20 mg/kg, po administered as single dose; assay type: ADME, organism-based; parameters: dose 20 mg/kg, route oral; conditions: in vivo
Summary of the method: (§2)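 Horses (six, A–F) were dosed once intragastrically by nasogastric tube with 20 mg/kg of crushed tablets suspended in 100 ml tap water, followed by a ≥200 ml water flush. Heparinized plasma was sampled at 0 and from 20 min to 30 h and stored at –70°C. Unbound drug was isolated by 30 kDa ultrafiltration with ganciclovir internal standard and measured by LC-MS/MS (LOQ 5 ng/ml). Parameters were derived noncompartmentally.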

[3] = species: Equus caballus; assay: Renal toxicity in horse assessed as changes in urea level; assay type: organism-based; conditions: in vivo
Summary of the method: (§3)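 Blood was drawn once daily on the day before, the day of, and the day after drug administration. Plasma urea and creatinine were measured to assess kidney function.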

[4] = Free mean residence time in horse at 10 mg/kg, iv after 1 hr by three-compartmental study; assay type: ADME, organism-based, Equus caballus; parameters: dose 10 mg/kg, route intravenous; conditions: in vivo
[5] = Mean residence time in iv dosed adult horse; assay type: ADME, organism-based, Equus caballus; conditions: in vivo
[6] = test system: Equus caballus; assay: fAUC in horse at 10 mg/kg, iv after 1 hr by three-compartmental study; assay type: ADME, organism-based; parameters: dose 10 mg/kg, route intravenous; conditions: in vivo
[7] = test system: Equid alphaherpesvirus 1; assay: Antiviral activity against EHV1 assessed as inhibition of plaque formation; assay type: functional, organism-based
[8] = species: Equus caballus; assay: Renal toxicity in horse assessed as changes in creatinine level; assay type: organism-based; conditions: in vivo; summary of the method: as §3
[9] = Total Cmax in horse at 10 mg/kg, iv after 1 hr by two-compartmental study; assay type: ADME, organism-based, Equus caballus; parameters: dose 10 mg/kg, route intravenous; conditions: in vivo
[10] = Total mean residence time in horse at 10 mg/kg, iv after 1 hr by two-compartmental study; assay type: ADME, organism-based, Equus caballus; parameters: dose 10 mg/kg, route intravenous; conditions: in vivo
[11] = Plasma concentration in horse at 20 mg/kg, po administered as single dose after 5 hrs; assay type: ADME, organism-based, Equus caballus; parameters: dose 20 mg/kg, route oral; summary of the method: as §1
[12] = test system: Equus caballus; assay: fCmax in horse at 10 mg/kg, iv after 1 hr by three-compartmental study; assay type: ADME, organism-based; parameters: dose 10 mg/kg, route intravenous; conditions: in vivo
[13] = Distribution coefficient, log P of the compound; assay type: physicochemical; conditions: octanol/water
[14] = Cmax in iv dosed adult horse; assay type: ADME, organism-based, Equus caballus; parameters: route intravenous; conditions: in vivo
[15] = Solubility at pH 2.3 to 9.2; assay type: physicochemical; conditions: buffer
[16] = test system: Equus caballus; assay: fAUC in horse at 20 mg/kg, po administered as single dose; assay type: ADME, organism-based; parameters: dose 20 mg/kg, route oral; conditions: in vivo; summary of the method: as §2
[17] = Cmax in horse at 10 mg/kg, iv after 15 mins; assay type: ADME, organism-based, Equus caballus; parameters: dose 10 mg/kg, route intravenous; conditions: in vivo

SMILES	bioavailability [1]	fCmax [2]	Activity [3]	MRT [4]	MRT [5]	fAUC [6]	EC50 [7]	Activity [8]	Cmax [9]	MRT [10]	concentration at 5 h [11]	fCmax [12]	logP [13]	Cmax [14]	solubility [15]	fAUC [16]	Cmax [17]
Nc1nc2c(ncn2COCCO)c(=O)[nH]1 [ACYCLOVIR]	2.8%	0.4 µg/mL	Non-toxic	23.1 h	7.09 h	24600 ng·h/mL	1.7 µg/mL (≈ 7.55 µM)	Non-toxic	10700 ng/mL	5.38 h	50 ng/mL	10.5 µg/mL	-1.59	10400 ng/mL	1000 µg/mL (≈ 4440 µM)	3530 ng·h/mL	46200 ng/mL
CC(C)[C@H](N)C(=O)OCCOCn1cnc2c(=O)[nH]c(N)nc21 [VALACYCLOVIR]		4.76 µg/mL														14900 ng·h/mL	
